Sequences and labels used below:
B1: tRNA (parent)
chain: GUUCCGUUGGCGUAAUGGUAACGCGUCUCCCUCCUAAGGAGAAGACUGCGGGUUCGAGUCCCGUACGGAACG

This sample holds only a part of the variants without activity.

In this data set the parent is B1. The experiment in a line: yeast fitness relative to wild type (ratio to wild type); higher = fitter; tRNA-Arg(CCU), competitive growth, 37 C, YPD. Summed up: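 Changes in genotype frequencies gave Darwinian fitness relative to wild type. Frequencies were read by 100-nucleotide paired-end sequencing of gene amplicons before and after pooled Saccharomyces cerevisiae strains, carrying tRNA-Arg(CCU) gene variants at the native locus, were competed in YPD at 37°C for 24 hours in six replicates. A genotype was kept only with ≥ 100 starting reads, and estimates < 0.5 were set to 0.5.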
GUUGCGUUGGCGUAAUGGUAAUGCGUCUCCCUCCUAAGGAGAAGACUGCGGGUUGGAGUCCCGUACGGAACG [C4G C22U C55G]: the yeast fitness was at most 0.5. The figure for GUUGCGUUGGCGUAAUGGUAACGCGUCUCACUCCUAAGGAGCAGACUGCGGGUUCGAGUCCCGUACGGUACG [C4G C30A A42C A69U] is at most 0.5; for GUUGCGUUGGCGUAAUGGUAAUGCGUCUCCCUCCUAACGAGAAGACUGCGGGUUCGAGUCCCGUACGGAACG [C4G C22U G38C] it is at most 0.5; for GUUGCGUUGGCGUAAUGGUAACGCGUCUACCUCCUAAGGAGAAGACUGCGGGUUCGAGUUGCGUACGGAACG [C4G C29A C60U C61G] it is at most 0.5. For GUUGCGUUGGCGUAAUGGUAACGCGUCUCGCUCCUAAGGAGAAGACUGCGGGUUUGAGUCCCGUACGGAACG [C4G C30G C55U], the yeast fitness is at most 0.5.

For the variant GUUGCGUUGGCGUAAUGGUAACGCGUCUCGCUCCUAAGGGGAAGACUGCGGGUUCGAGUCCCGUCCGGAACG [C4G C30G A40G A65C], the yeast fitness was at most 0.5. On to GUUGCGUUGGCGUAAUGGUAACGCGUCUGCCUCCUAAGGAGAAGACUGUGGGUUCGAGUCCCGUACGGAACG [C4G C29G C49U], for which the yeast fitness came out at 0.588. Next, GUUGCGUUGGCGUAAUGGUAAUGCGUCUCCCUCCUAAGGAGAAGAGUGCGGGUUCGAGUCCCAUACGGAACG [C4G C22U C46G G63A]: at most 0.5; GUUGCGUUGGCGUAAUGGUAAUGCGUCUCCCCCCUAAGGAGAAGACUGCGGGUUCGAGUCCCGCACGGAACG [C4G C22U U32C U64C]: at most 0.5.

Consider GUUGCGUUGGCGUAAUGGUAACGUGUCUCCCUCCUAAGGAGAAGACUGCGGGUUCGAGUCCCGUACGGUACG [C4G C24U A69U], for which the yeast fitness turned out to be 0.652. Next, GUUGCGUUGGCGUAAUGGUAACGCGUCUCGCUCCUAAGGAGAAGACUGCGGGUUCGAGUCCCGUACGGUACG [C4G C30G A69U]: at most 0.5; GUUGCGUUGGCGUAAUGGUAACGCGUCUACCUGCUAAGGAGAAGCCUGCGGGUUCGAGUCCCGUACCGAACG [C4G C29A C33G A45C G67C]: at most 0.5; GUUGCGUUGGCGUAAUGGUAACGCGUAUCCCUCCUAAGGAGAAGACUGCGGGUUCGAGUCACGUAUGGCACG [C4G C27A C61A C66U A69C]: at most 0.5.

In the case of GUUGCGUUGGCGUAAUGGUAACGCGUUUCCCUCCUAAGGAGAAGACUGCGGGUUCGAAUCCCGUACGGAACG [C4G C27U G58A], the yeast fitness amounted to 0.61. Next, GUUGCGUUGGCGUAAUGGUAACGCGUAUCCUUCCUAAGGAGAAGACUGCGGGUUCGAGUCCCGUACGGAACG [C4G C27A C31U]: at most 0.5.

On to GUUGCGUUGGCGUAAUGGUAACGUGUCUCCCGCCUAAGGUGAAGACUGCGGGUUCGAGUCCCGGACGGAACG [C4G C24U U32G A40U U64G], for which the yeast fitness is at most 0.5.

Consider GUUGCGUUGGCGUAAUGGUAACGCGUCUCGCUCCUAAGGAGUAGACUGCGGGUUUGAGUCCCGUAAGGAACG [C4G C30G A42U C55U C66A], for which the yeast fitness was at most 0.5. As to GUUGCGUUGGCGUAAUGGUAAUGCGUCUCCCUCGUAAGGAGAAGACUGCGGGUUCGAGUCCCCUACGGAACG [C4G C22U C34G G63C], the yeast fitness is at most 0.5. For the variant GUUGCGUUGGCGUAAUGGUAACGCGUUUCCCUCCUAAGGAGAAGACUGUGGGUUCGAGUCCCGUACGGAACG [C4G C27U C49U], the yeast fitness is at most 0.5. The figure for GUUGCGUUGGCGUAAUGGUAACGCGUCUCUCUCCUAAGGGGAAGACUGCGGGUUCGAGUGCCGUACGGAACG [C4G C30U A40G C60G] is at most 0.5. Next, GUUGCGUUGGCGUAAUGGUAACGUGUCUCCCUCCUAAGGAGAAGACUGCGGGUUCGAGUCCAGUAUGGAACG [C4G C24U C62A C66U]: at most 0.5; GUUGCGUUGGCGUAAUGGUAACGCGUCUCACUCCUAAGGAGAAGACUGCGGGUUCGAGUCCCGUACGGAUCG [C4G C30A A70U]: 0.695; GUUGCGUUGGCGUAAUGGUAACGGGUACCCCUCCUAAGGAGAAGACUGCGGGUUCGAGUCCCGUUCGGAACG [C4G C24G C27A U28C A65U]: at most 0.5.

Turning to GUUGCGUUGGCGUAAUGGUAACGUGUCUCCCUCCUAAGGAGAAGACCGCGGGUUCGAGUCCCGUACGGAACG [C4G C24U U47C], the yeast fitness came to 0.673. For GUUGCGUUGGCGUAAUGGUAACGCGUCUCUCUCCUAAGGAGAAGACUGCGGGUUCGAGUCCCCUACGGAACG [C4G C30U G63C], the yeast fitness was determined as 0.628.

As for GUUGCGUUGGCGUAAUGGUAACGCGUCUGCCUCCUAAGGAGAAGAUUGCGGGUUCGAGUCCCGUACGGAACG [C4G C29G C46U], the yeast fitness was at most 0.5.

Take GUUGCGUUGGCGUAAUGGUAACGCGUCUCUCUCCUAAGGAGAAGACUGUGGGUUCGAGUCCCGUACGGAACG [C4G C30U C49U]: the yeast fitness was found to be 0.604. With GUUGCGUUGGCGUAAUGGUAACGCGUUUGCCUCCUAAGGAGAAGACUGCGGGUUCGAGUCCCGUACGGAACG [C4G C27U C29G], the yeast fitness is at most 0.5.

In the case of GUUGCGUUGGCGUAAUGGUAACGCGUAUCCCUCCUGAGGAGAAGACUGCGGGUUCGAGUCCCGUACGGAACG [C4G C27A A36G], the yeast fitness was found to be 0.534. GUUGCGUUGGCGUAAUGGUAACGCGUCUACCUCUUUAGGAGAAGACUGCGGGUUCGAGUCCCGUACGGAACG [C4G C29A C34U A36U]: the yeast fitness was 0.578. Next, GUUGCGUUGGCGUAAUGGUAACGCGUAUCCCUCCUAAGGAGAAGACUGCGGGUUCGAGUCCCGUACGGAACG [C4G C27A]: 0.734; GUUGCGUUGGCGUAAUGGUAACGCGUUUCCCUCCUAAGGAGAAGACUGCGGGUUCGAGUCCCGUACGGAACG [C4G C27U]: 0.789; GUUGCGUUGGCGUAAUGGUAACGCGUCUCACUCCUAAGGAGAAGACUGCGGGUUCGAGUCCCGUACAGAACG [C4G C30A G67A]: at most 0.5.

As to GUUGCGUUGGCGUAAUGGUAACGCGUCUCCAUCCUAAGGAGCAGAGUGCGGGUUCGAGUCCCGUACGGAACG [C4G C31A A42C C46G], the yeast fitness came out at 0.561. The figure for GUUGCGUUGGCGUAAUGGUAACGCGUCUCUCUCCUAAGGAAAAGACUGCGGGUUCGAGUCCCGUACGGAACG [C4G C30U G41A] is 0.532; for GUUGCGUUGGCGUAAUGGUAAUGCGUCUCCCUCGUUAGGAGAAGACUGCGGGUUCGAGUCUCGUACGGAACG [C4G C22U C34G A36U C61U] it is at most 0.5; for GUUGCGUUGGCGUAAUGGUAACGGGUCUCCCUGCUAAGGAGAAGACUGCGGGUUCGAGUCCCAUACGGAACG [C4G C24G C33G G63A] it is 0.554.

The values are drawn from the RNAGym collection of RNA variant scans (doi:10.1126/science.aae0568).
